The values that follow come from ChEMBL document CHEMBL2086277, “Pyridonepezils, new dual AChE inhibitors as potential drugs for the treatment of Alzheimer's disease: synthesis, biological assessment, and molecular modeling” (Eur J Med Chem, 2012).

In general, IC50 refers to the concentration that gives 50% inhibition.

The target in series [1] is T1, Acetylcholinesterase (Homo sapiens, UniProt P22303). Put plainly: Inhibition of human erythrocyte AChE using acetylthiocholine as substrate by Ellman method. A general note: DTNB colorimetry detects thiols as they appear.
T1 sequence (P22303 whole entry): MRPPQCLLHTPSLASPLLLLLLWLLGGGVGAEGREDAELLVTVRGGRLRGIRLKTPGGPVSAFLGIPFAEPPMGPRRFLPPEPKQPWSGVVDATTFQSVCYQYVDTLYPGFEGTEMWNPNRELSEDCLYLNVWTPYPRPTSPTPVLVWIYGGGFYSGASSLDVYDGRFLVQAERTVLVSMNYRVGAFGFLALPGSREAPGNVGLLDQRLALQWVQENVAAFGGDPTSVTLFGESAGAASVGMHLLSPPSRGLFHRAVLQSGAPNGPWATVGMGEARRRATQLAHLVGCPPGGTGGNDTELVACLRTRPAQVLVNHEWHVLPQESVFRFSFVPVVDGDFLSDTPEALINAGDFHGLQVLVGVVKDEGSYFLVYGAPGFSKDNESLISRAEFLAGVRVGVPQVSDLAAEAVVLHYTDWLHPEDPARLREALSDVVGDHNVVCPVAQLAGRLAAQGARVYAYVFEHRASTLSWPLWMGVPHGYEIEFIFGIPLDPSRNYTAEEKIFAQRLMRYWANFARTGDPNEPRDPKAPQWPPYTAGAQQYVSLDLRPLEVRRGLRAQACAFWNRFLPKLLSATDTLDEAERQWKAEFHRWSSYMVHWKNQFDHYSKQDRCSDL
In series [2] the target is Cholinesterase (Homo sapiens, UniProt P06276). The experiment in a line: Inhibition of human serum BChE using butyrylthiocholine as substrate by Ellman method. In a few lines:
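IC50 is the concentration giving 50% inhibition of human BuChE, reported as mean ± SEM of three independent experiments.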

The nature of series [3]: Permeability of the compound in PBS/ethanol at 1 mg/ml after 4 hrs by PAMPA. The format is ADME. The settings on record: for Papp at 4 h, 1 mg/ml: PAMPA, read-out: permeability. In a few lines:
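PAMPA-BBB: permeability (Pe) measured through a porcine brain lipid extract membrane, using PBS:EtOH (70:30) as the medium. The assay was validated against 15 commercial drugs by correlating measured with reported Pe values. Data are mean ± SD of three independent experiments.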
On the technique in general: In PAMPA a lipid-coated filter parts donor from acceptor wells.

For series [4], the target named is Cholinesterase (Equus caballus, UniProt P81908). The experiment in a line: Inhibition of equine BChE.
Sequence of Cholinesterase (Equus caballus, UniProt P81908) (P81908 whole entry): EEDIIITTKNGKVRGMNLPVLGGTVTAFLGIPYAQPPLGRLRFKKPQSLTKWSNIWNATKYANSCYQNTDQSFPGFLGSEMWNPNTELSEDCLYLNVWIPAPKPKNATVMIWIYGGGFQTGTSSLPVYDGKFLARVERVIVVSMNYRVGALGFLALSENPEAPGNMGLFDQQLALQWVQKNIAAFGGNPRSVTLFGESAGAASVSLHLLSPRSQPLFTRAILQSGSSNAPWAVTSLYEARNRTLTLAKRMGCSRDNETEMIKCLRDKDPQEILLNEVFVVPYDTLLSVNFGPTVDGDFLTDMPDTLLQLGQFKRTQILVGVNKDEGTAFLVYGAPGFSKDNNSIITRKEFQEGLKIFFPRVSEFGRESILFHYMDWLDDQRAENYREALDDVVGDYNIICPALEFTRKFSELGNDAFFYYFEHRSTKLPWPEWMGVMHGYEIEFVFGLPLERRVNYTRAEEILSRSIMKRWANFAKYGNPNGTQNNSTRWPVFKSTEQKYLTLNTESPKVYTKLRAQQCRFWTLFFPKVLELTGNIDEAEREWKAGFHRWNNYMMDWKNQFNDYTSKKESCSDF
The target in series [5] is T1, Acetylcholinesterase. Put plainly: Ratio of donepezil IC50 to compound IC50 for human erythrocyte AChE using acetylthiocholine as substrate by Ellman method.

A value given as a limit tells only on which side of the number the result lay.

Sequence of Cholinesterase (Homo sapiens, UniProt P06276) (P06276 whole entry): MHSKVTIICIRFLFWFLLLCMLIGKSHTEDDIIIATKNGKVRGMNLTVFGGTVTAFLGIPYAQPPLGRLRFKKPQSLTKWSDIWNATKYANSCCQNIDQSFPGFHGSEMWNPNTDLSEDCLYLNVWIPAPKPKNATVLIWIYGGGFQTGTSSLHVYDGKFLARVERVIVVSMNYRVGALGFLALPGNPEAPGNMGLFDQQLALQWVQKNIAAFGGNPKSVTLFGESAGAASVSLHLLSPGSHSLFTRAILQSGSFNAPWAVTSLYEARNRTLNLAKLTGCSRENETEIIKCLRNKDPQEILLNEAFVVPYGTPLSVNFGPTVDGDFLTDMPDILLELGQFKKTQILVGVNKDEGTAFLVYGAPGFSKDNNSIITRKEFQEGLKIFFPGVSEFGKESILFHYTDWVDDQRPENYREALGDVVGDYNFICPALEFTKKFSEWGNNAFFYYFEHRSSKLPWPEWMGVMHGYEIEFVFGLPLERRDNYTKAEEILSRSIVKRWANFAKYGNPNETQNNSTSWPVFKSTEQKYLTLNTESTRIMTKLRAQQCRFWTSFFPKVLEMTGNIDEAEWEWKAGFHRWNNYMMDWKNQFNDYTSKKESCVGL

`N#Cc1c(N)nc(NCCCCC2CCN(Cc3ccccc3)CC2)c(C#N)c1-c1ccccc1`: the IC50 on Acetylcholinesterase [1] is 120 nM; against Cholinesterase [2], 580 nM. The Papp at 4 h, 1 mg/ml in series [3] worked out at 25.7 ×10⁻⁶ cm/s.
For `N#Cc1c(N)nc(NCCC2CCN(Cc3ccccc3)CC2)c(C#N)c1-c1ccccc1` the same measures were 390 nM, 670 nM and 34 ×10⁻⁶ cm/s.
On to `N#Cc1c(N)nc(NC2CCN(Cc3ccccc3)CC2)c(C#N)c1-c1ccccc1`, for which the IC50 against Acetylcholinesterase [1] was 8800 nM; against Cholinesterase [2], more than 10000 nM. Further, the permeability result in series [3] (pampa, 4 h) is reported as “ND(Insoluble)”.
As to `N#Cc1cc(C#N)c(NC2CCN(Cc3ccccc3)CC2)nc1N`, the results for the 50% inhibitory concentration (IC50) against Acetylcholinesterase [1] and against Cholinesterase [2] were 3100 nM and more than 10000 nM, respectively. Besides, in series [3], the Papp at 4 h, 1 mg/ml stood at 17 ×10⁻⁶ cm/s.
For `N#Cc1cc(C#N)c(NCCCCC2CCN(Cc3ccccc3)CC2)nc1N`, the values for the IC50 at Acetylcholinesterase [1] and at Cholinesterase [2] were 70 nM and 1700 nM, respectively. Moreover, the Papp at 4 h, 1 mg/ml in series [3] came to 21.2 ×10⁻⁶ cm/s.
Consider `N#Cc1cc(C#N)c(N2CCCC2)nc1N`, for which the IC50 on Cholinesterase [4] is more than 10000 nM.
For the compound `N#Cc1c(N)nc(NCCCC2CCN(Cc3ccccc3)CC2)c(C#N)c1-c1ccccc1`, the IC50 against Acetylcholinesterase [1] turned out to be 240 nM; on Cholinesterase [2], 1500 nM. For the same compound, in series [3], the Papp at 4 h, 1 mg/ml came to 31.6 ×10⁻⁶ cm/s.
On to `N#Cc1cc(C#N)c(NCCCC2CCN(Cc3ccccc3)CC2)nc1N`, for which the IC50 against Acetylcholinesterase [1] amounted to 9.4 nM; at Cholinesterase [2] it was 6600 nM. Further, the Ratio IC50 at Acetylcholinesterase [5] amounted to 1.4. In addition, the Papp at 4 h, 1 mg/ml in series [3] was 20.8 ×10⁻⁶ cm/s.
For `N#Cc1cc(C#N)c(NCCC2CCN(Cc3ccccc3)CC2)nc1N`, the IC50 worked out at 220 nM at Acetylcholinesterase [1] and 260 nM on Cholinesterase [2]. The Papp at 4 h, 1 mg/ml in series [3] is 14.4 ×10⁻⁶ cm/s.
